Source: PubChem BioAssay
Shown is part of a subset that was picked to be rich in hits.
KDM4C inh: inhibitors of human demethylase GASC-1 KDM4C; Q9H3R0; GST-KDM4C 2-372, H3K9me3 peptide, LANCE TR-FRET; inhibition, % at 12.5 µM; hit rate 0.15% among 96,000;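 active = mean replicate inhibition above about 25%, with at least 55% of replicates also reaching it, limit read from the data, passing the limit was not always enough; inconclusive = only one of those two conditions met; inactive = neither condition met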
Target sequence (Q9H3R0 2-372 limits assumed): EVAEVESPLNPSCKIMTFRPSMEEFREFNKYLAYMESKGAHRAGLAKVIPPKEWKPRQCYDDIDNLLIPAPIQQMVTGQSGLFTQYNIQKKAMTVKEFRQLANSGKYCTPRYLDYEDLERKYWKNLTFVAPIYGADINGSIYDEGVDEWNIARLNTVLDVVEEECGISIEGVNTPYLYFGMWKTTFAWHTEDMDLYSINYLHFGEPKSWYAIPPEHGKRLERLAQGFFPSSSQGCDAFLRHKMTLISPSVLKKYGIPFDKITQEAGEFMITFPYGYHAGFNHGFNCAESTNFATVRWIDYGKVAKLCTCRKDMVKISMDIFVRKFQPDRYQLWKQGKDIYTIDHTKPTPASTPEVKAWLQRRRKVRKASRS
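System – N-terminal GST-fused human GASC-1 (KDM4C) fragment, residues 2-372 · Input – enzyme final amount 10 nM · Technique – LANCE TR-FRET, Eu antibody, ULight-streptavidin, EDTA, ex 340 nm, em 618/671 nm · Medium – HEPES buffer, pH 7.5, plus ascorbate · Incubation – enzyme reaction 30 min, then detection 60 min, both room temperature · Reagent – H3K9me3 peptide with Fe(II)/2OG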
IDH1 mut inh: blocks human IDH1 R132H reductase activity | inhibition, % at 10 µM | diaphorase/resazurin fluorescence, 60 min | hit rate 0.18% among 70,000 | AID 624101; in the data active = inhibition above about 34%; inconclusive = no clear call, values can overlap the other calls; inactive = below about 11%;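 note: 0% = DMSO and 100% = no enzyme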
T cruzi growth-1: inhibitors of T. cruzi proliferation; AID 624255; hit rate 5.9% among 77,000; inhibition, % at 8.34 µM; T. cruzi beta-gal in NIH3T3, GalScreen luminescence, 90 h;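 active = mean inhibition above about 93%, with at least 55% of replicates each passing it, limit read from the data, passing the limit was not always enough; inconclusive = only one of those two conditions holds; inactive = neither condition holds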
T cruzi growth-2: Trypanosoma cruzi proliferation inhibition; shares compounds with T cruzi growth-1; T. cruzi beta-gal in NIH3T3, GalScreen luminescence, 90 h; inhibition, % at 8.35 µM; hit rate 72% among 5,600; AID 651739;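 active = mean replicate inhibition above about 95% and at least 55% of replicates individually reaching it, limit read from the data; inconclusive = only one of the two criteria is met; inactive = neither criterion is met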
T cruzi growth-3: Trypanosoma cruzi proliferation inhibition; inhibition, % at 2.09 µM; T. cruzi beta-gal in NIH3T3, GalScreen luminescence, 90 h; AID 651740; shares compounds with T cruzi growth-1; hit rate 21% among 5,600;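 active = mean inhibition above about 95%, with at least 55% of replicates also reaching it, limit read from the data; inconclusive = meets just one of the two conditions; inactive = meets neither condition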;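 note: plate controls were neutral control median for no effect and positive control median for full effect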
3T3 cytotox: cytotoxicity in mouse NIH/3T3 fibroblasts; shares compounds with T cruzi growth-1; NIH/3T3 viability, CellTiter-Glo ATP luminescence, 90 h; cytotoxicity (signal decrease), % at 8.35 µM; hit rate 14% among 5,600; AID 651742;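 active = mean signal decrease across replicates above about 35% based on untreated-well scatter, with enough replicates individually passing, limit read from the data; inconclusive = no rule stated though some were filed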;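 note: 0% = median of neutral control wells and 100% = median of positive control wells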
3T3 cytotox 2: kills mouse NIH/3T3 fibroblasts; shares compounds with T cruzi growth-1; NIH/3T3 viability, CellTiter-Glo ATP luminescence, 90 h; inhibition, % at 24.9 µM; hit rate 56% among 5,600; AID 651744;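 active = mean loss of cell viability signal at or above a set limit, and enough replicates individually reaching it; inconclusive = meets only the mean limit or only the replicate share; inactive = meets neither condition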;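 note: 0% = median of neutral control wells and 100% = median of positive control wells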
An asterisk follows results filed as active; ? = inconclusive; . = no result shown.

SMILES	KDM4C inh	IDH1 mut inh	T cruzi growth-1	T cruzi growth-2	T cruzi growth-3	3T3 cytotox	3T3 cytotox 2
C[C@@H]1CN([C@@H](C)CO)C(=O)Cc2cc(NC(=O)CCCN(C)C)ccc2O[C@H]1CN(C)C(=O)Nc1ccc(F)cc1	2	2	.	.	.	.	.
C/C=C/c1cnc2c(c1)C(=O)N([C@H](C)CO)C[C@H](C)[C@H](CN(C)Cc1ccc3c(c1)OCO3)O2	-2	0	.	.	.	.	.
O=C(CCc1nc(-c2ccccc2F)no1)Nc1ccccc1Cl	.	0	.	.	.	.	.
N#C[C@@H]1[C@H](c2ccc(C#CC3CCCCC3)cc2)[C@H](CO)N1C(=O)Cc1ccccn1	0	.	98*	92	112*	17	28
C[C@@H]1CN([C@H](C)CO)C(=O)c2cc(NC(=O)Nc3ccc(F)cc3)ccc2O[C@@H](C)CCCCO[C@@H]1CN(C)Cc1ccc(C(F)(F)F)cc1	1	-3	100*	84	114*	3	8
CS(=O)(=O)N(CC(=O)Nc1ccc(F)c(F)c1)c1ccc(Cl)c(C(F)(F)F)c1	.	0	.	.	.	.	.
C[C@H](CO)N1C[C@H](C)[C@H](CN(C)S(=O)(=O)c2ccc(F)cc2)OCCCC[C@H](C)Oc2ccc(NS(=O)(=O)c3ccc(F)cc3)cc2C1=O	1	.	119*	103*	91	8	-15
Cc1noc(C)c1S(=O)(=O)Nc1ccc2c(c1)C(=O)N([C@@H](C)CO)C[C@@H](C)[C@H](CN(C)Cc1ccc(Cl)c(Cl)c1)OCCCC[C@@H](C)O2	-2	.	?	87	104*	57*	105*
Cc1cc(C)n2c(Nc3cccc(C(F)(F)F)c3)c(-c3ccc(O)cc3)nc2n1	.	19	.	.	.	.	.
Cc1ccc(S(=O)(=O)Nc2ccc3c(c2)C(=O)N([C@@H](C)CO)C[C@H](C)[C@H](CN(C)C(=O)Nc2ccc(F)cc2)OCCCC[C@@H](C)O3)cc1	1	.	86	.	.	.	.
Cc1nn(C)c(C)c1CNC(=O)c1cnn2c1NC(c1ccc(Br)cc1)CC2C(F)(F)F (stereo not given)	.	0	.	.	.	.	.
COc1ccc(C#Cc2ccc([C@H]3[C@H]4CN(C(=O)c5ccncc5)CCCCN4[C@H]3CO)cc2)cc1	0	.	105*	64	-18	50*	54*
CN(C)CC#Cc1ccc([C@@H]2[C@@H](CO)N3CCCCN(C(=O)Nc4cc(F)ccc4F)C[C@H]23)cc1	4	.	100*	?	45	8	28*
COc1ccccc1C(=O)CC(=O)C(=O)Nc1sc2c(c1C#N)CCC2	.	0	.	.	.	.	.
Cc1c(Cl)cccc1NC(=O)CN(c1ccc(I)cc1)S(C)(=O)=O	.	1	.	.	.	.	.
Cc1ccccc1-c1ccc([C@H]2[C@H]3CN(C(=O)Nc4cccc(F)c4)CCCCN3[C@H]2CO)cc1	1	.	92	.	.	.	.
C[C@@H]1CN([C@H](C)CO)C(=O)c2cc(-c3cccnc3)cnc2O[C@@H]1CN(C)Cc1ccc(Oc2ccccc2)cc1	5	0	37	.	.	.	.
CC(C)C#Cc1ccc([C@@H]2[C@@H](CO)N(C(=O)C3CC3)[C@H]2C#N)cc1	-1	.	37	.	.	.	.
O=C(N/N=C/c1ccc(Br)cc1)c1ccccc1O	.	1	.	.	.	.	.
COc1ccccc1C#Cc1ccc2c(c1)O[C@@H](CN(C)Cc1ccncc1)[C@H](C)CN([C@H](C)CO)S2(=O)=O	1	0	121*	96*	97*	83*	105*
CCc1ccccc1NC(=O)CSc1nnc(-c2cccc(OC)c2)n1C	.	0	.	.	.	.	.
COc1ccc(CN(C)C[C@H]2OCCCC[C@@H](C)Oc3ccc(NC(=O)Nc4ccc(OC)cc4)cc3C(=O)N([C@@H](C)CO)C[C@H]2C)cc1	-1	1	104*	103*	47	11	106*
C[C@@H]1CN([C@H](C)CO)C(=O)c2cc(C3=CCCC3)cnc2O[C@H]1CN(C)C(=O)Nc1ccc(C(F)(F)F)cc1	0	.	102*	98*	44	23	59*
N#Cc1ccccc1CSc1nnc(-c2ccc([N+](=O)[O-])cc2)n1-c1ccccc1	.	0	.	.	.	.	.
COC(=O)CN(c1ccc(C)cc1)S(=O)(=O)c1ccccc1	.	-1	.	.	.	.	.
SMILES	KDM4C inh	IDH1 mut inh	T cruzi growth-1	T cruzi growth-2	T cruzi growth-3	3T3 cytotox	3T3 cytotox 2
COc1ccc(S(=O)(=O)N(C)C[C@H]2Oc3cc(C4=CCCC4)ccc3S(=O)(=O)N([C@@H](C)CO)C[C@H]2C)cc1	7	0	122*	101*	105*	45*	54*
Cc1noc(C)c1NC(=O)N1C[C@@H](O)COC[C@@H]2O[C@@H](CC(=O)NCC3CC3)CC[C@H]21	1	.	77	.	.	.	.
CS(=O)(=O)Nc1ccc2c(c1)[C@@H]1C[C@@H](CC(=O)NCc3ccncc3)O[C@@H](CO)[C@@H]1O2	0	-1	-43	.	.	.	.
C[C@@H]1CCCCO[C@@H](CN(C)S(=O)(=O)c2ccccc2)[C@@H](C)CN([C@H](C)CO)C(=O)c2cc(NC(=O)Nc3ccccc3)ccc2O1	0	0	36	.	.	.	.
C[C@H]1CN([C@@H](C)CO)C(=O)c2cc(C#Cc3ccccn3)cnc2O[C@@H]1CN(C)Cc1cccnc1	0	-1	71	.	.	.	.
COc1c(O)cc2c(c1O)C(=O)OC(C)C2O (stereo not given)	.	0	.	.	.	.	.
COc1ccc(OC)c(C(C)NC(=O)Nc2ccc([N+](=O)[O-])cc2OC)c1 (stereo not given)	.	0	.	.	.	.	.
Cc1noc(C)c1NC(=O)Nc1ccc2c(c1)C(=O)N(C)[C@@H]1CC[C@@H](CC(=O)N[C@@H]3CCN(Cc4ccccc4)C3)O[C@H]1CO2	5	.	-22	.	.	.	.
C[C@@H]1CCCCO[C@@H](CN(C)S(=O)(=O)c2ccccc2)[C@H](C)CN([C@@H](C)CO)C(=O)c2cc(NS(=O)(=O)c3ccc(F)cc3)ccc2O1	-1	0	63	.	.	.	.
COc1cccc(C#Cc2ccc3c(c2)O[C@@H](CN(C)S(=O)(=O)c2ccccc2F)[C@@H](C)CN([C@H](C)CO)S3(=O)=O)c1	1	1	101*	106*	61	19	?
Cc1ccc(C(=O)O)cc1NC(=O)COc1ccc(I)cc1	.	0	.	.	.	.	.
C[C@@H]1CCCCO[C@@H](CN(C)C(=O)Nc2cccc3ccccc23)[C@@H](C)CN([C@@H](C)CO)C(=O)c2cc(NS(=O)(=O)c3ccc(Cl)cc3)ccc2O1	0	.	99*	103*	93	-3	4
O=C(Nc1cccc(F)c1)N1CCCCN2[C@H](CO)[C@@H](c3ccc(C#Cc4cccnc4)cc3)[C@H]2C1	-2	.	95	.	.	.	.
COC(=O)c1ccc(NC(=O)CN(c2ccc(C)cc2C)S(C)(=O)=O)cc1	.	2	.	.	.	.	.
COc1ccc(S(=O)(=O)Nc2ccc3c(c2)C(=O)N([C@@H](C)CO)C[C@H](C)[C@@H](CN(C)S(=O)(=O)c2ccc(OC)cc2)OCCCC[C@@H](C)O3)cc1	0	4	?	111*	53	-33	-2
